# Test results published in ChEMBL document CHEMBL1137555, “Aminocyclohexylsulfonamides: discovery of metabolically stable alpha(1a/1d)-selective adrenergic receptor antagonists for the treatment of benign prostatic hyperplasia/lower urinary tract symptoms (BPH/LUTS)” (Bioorg Med Chem Lett, 2007).
# pKi: −log10 of the molar value.
# Columns and labels:
# [1] = Metabolic stability in human liver microsomes; format: ADME, Microsome
# Procedure, shortened: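 Human liver microsomal metabolism assay; read-out was half-life (T1/2, min).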
# D(2) dopamine receptor = D(2) dopamine receptor (Homo sapiens, UniProt P14416); assay: Binding affinity to human cloned dopamine D2 receptor
# Sequence of D(2) dopamine receptor (P14416 whole entry): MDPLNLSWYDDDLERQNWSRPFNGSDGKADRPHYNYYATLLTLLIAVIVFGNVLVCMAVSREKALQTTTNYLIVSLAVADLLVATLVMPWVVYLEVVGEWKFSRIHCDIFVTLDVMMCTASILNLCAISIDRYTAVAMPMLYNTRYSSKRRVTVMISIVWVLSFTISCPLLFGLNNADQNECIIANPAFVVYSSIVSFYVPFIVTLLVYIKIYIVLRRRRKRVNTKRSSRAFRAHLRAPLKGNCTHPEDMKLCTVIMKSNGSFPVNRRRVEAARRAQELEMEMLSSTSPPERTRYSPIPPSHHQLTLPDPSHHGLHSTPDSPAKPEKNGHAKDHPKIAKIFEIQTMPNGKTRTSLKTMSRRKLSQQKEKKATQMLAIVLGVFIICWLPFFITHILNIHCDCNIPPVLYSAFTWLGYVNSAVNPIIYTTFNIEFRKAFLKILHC
# [2] = target: T1, Alpha-1B adrenergic receptor (Homo sapiens, UniProt P35368); assay: Binding affinity to human cloned adrenergic alpha-1b receptor
# T1 sequence (P35368 whole entry): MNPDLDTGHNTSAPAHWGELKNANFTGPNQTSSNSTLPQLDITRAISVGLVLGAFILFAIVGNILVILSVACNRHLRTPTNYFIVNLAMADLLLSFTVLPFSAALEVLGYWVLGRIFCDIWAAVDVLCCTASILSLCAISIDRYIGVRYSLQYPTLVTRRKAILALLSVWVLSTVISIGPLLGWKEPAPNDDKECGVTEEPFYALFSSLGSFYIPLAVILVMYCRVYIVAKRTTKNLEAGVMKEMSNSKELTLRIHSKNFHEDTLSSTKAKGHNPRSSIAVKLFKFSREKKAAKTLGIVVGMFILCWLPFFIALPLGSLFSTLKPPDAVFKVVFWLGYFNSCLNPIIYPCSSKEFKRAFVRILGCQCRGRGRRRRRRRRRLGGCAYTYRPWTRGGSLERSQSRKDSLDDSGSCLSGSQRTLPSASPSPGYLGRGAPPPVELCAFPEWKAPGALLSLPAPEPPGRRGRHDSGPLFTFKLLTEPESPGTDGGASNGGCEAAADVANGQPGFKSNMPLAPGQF
# [3] = target: T2, Alpha-1D adrenergic receptor (Homo sapiens, UniProt P25100); assay: Binding affinity to human cloned adrenergic alpha-1d receptor
# T2 sequence (P25100 whole entry): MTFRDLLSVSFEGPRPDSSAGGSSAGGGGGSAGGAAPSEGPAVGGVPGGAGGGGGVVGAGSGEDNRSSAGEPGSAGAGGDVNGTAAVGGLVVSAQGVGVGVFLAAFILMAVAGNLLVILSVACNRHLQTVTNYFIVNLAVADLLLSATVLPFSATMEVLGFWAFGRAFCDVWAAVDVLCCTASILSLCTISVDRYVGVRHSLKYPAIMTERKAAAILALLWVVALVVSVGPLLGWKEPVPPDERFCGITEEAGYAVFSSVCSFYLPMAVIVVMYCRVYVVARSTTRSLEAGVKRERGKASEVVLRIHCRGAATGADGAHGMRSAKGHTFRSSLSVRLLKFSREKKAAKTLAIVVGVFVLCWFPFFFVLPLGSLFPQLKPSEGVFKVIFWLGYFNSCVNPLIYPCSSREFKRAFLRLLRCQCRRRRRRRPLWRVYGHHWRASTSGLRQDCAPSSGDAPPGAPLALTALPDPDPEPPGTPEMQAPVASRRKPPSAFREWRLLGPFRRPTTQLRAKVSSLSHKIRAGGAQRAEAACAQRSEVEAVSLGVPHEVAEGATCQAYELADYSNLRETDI
# [4] = target: T3, Alpha-1A adrenergic receptor (Homo sapiens, UniProt P35348); assay: Binding affinity to human cloned adrenergic Alpha-1A receptor
# T3 sequence (P35348 whole entry): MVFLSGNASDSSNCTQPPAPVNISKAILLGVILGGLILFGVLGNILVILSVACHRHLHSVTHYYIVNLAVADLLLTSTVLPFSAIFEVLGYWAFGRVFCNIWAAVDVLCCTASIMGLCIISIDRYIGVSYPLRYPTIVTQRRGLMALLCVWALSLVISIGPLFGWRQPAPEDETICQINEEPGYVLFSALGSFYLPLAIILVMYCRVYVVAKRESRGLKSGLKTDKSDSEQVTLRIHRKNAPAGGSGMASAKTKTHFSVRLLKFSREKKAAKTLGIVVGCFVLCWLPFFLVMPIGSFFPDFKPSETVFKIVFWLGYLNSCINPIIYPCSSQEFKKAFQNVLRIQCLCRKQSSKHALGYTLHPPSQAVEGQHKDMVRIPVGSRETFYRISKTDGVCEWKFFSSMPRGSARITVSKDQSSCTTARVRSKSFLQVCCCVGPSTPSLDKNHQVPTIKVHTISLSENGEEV
SMILES,half-life [1] [min],pKi (D(2) dopamine receptor),pKi [2],pKi [3],pKi [4]
COc1ccc(S(=O)(=O)N[C@H]2CC[C@@H](N3CCC(c4ccccc4OCC(F)(F)F)CC3)CC2)cc1OC,56,,,,
COc1ccc(S(=O)(=O)N[C@H]2CC[C@@H](N3CCC(c4ccccc4OC4CC4)CC3)CC2)cc1OC,18,,,,
COc1ccc(S(=O)(=O)N[C@H]2CC[C@H](N3CCN(c4ccccc4OCC(F)(F)F)CC3)CC2)cc1OC,,6.94,7.41,,
COc1ccc(S(=O)(=O)N[C@H]2CC[C@@H](N3CCC(c4ccccc4OCC(F)F)CC3)CC2)cc1OC,21,6.64,6.56,8.07,
COc1ccc(S(=O)(=O)N[C@H]2CC[C@@H](N3CCC(c4ccccc4OC(C)C)CC3)CC2)cc1OC,12,6.78,6.82,8.77,8.74
COc1ccc(S(=O)(=O)N[C@H]2CC[C@@H](N3CCN(c4ccccc4OC(C)C)CC3)CC2)cc1OC,4.9,6.87,6.97,9.17,
COc1ccc(S(=O)(=O)N[C@H]2CC[C@@H](N3CCC(c4ccccc4OCCF)CC3)CC2)cc1OC,20,6.48,,,

# Further lines, with some results ahead:
half-life [1] [min],pKi (D(2) dopamine receptor),SMILES,pKi [2],pKi [3],pKi [4]
< 2,,COc1ccc(F)cc1S(=O)(=O)N[C@H]1CC[C@@H](N2CCN(c3ccccc3OC(C)C)CC2)CC1,,,
< 2,,COc1ccc(Cl)cc1S(=O)(=O)N[C@H]1CC[C@@H](N2CCN(c3ccccc3OC(C)C)CC2)CC1,,,
2.5,,CC(C)Oc1ccccc1N1CCN([C@H]2CC[C@@H](NS(=O)(=O)c3ccc(S(C)(=O)=O)cc3)CC2)CC1,,,
,8.57,CCN([C@H]1CC[C@H](N2CCN(c3ccccc3OC(C)C)CC2)CC1)S(=O)(=O)c1ccc(OC)c(OC)c1,,,
3.5,,CC(C)Oc1ccccc1N1CCN([C@H]2CC[C@@H](NS(=O)(=O)c3ccc(Cl)cc3Cl)CC2)CC1,,,
< 2,,COc1ccc(C)cc1S(=O)(=O)N[C@H]1CC[C@@H](N2CCN(c3ccccc3OC(C)C)CC2)CC1,,,
,6.95,CCN([C@H]1CC[C@@H](N2CCN(c3ccccc3OC(C)C)CC2)CC1)S(=O)(=O)c1ccc(OC)c(OC)c1,,,
35,6.72,COc1ccc(S(=O)(=O)N[C@H]2CC[C@@H](N3CCN(c4ccccc4OCC(F)(F)F)CC3)CC2)cc1OC,7.07,9.46,
